Laboratory results published in ChEMBL document CHEMBL1150800, “Multiple-dose escalation study of the safety, pharmacokinetics, and biologic activity of oral AMD070, a selective CXCR4 receptor inhibitor, in human subjects” (Antimicrob Agents Chemother, 2007).
Converted amounts (≈) assume the structure as drawn.

Key:
[1] = Tmax in fasting healthy human at 100 mg, po administered every 12 hrs; type: ADME, organism-based; conditions: in vivo
Method in brief: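 Six healthy male volunteers per cohort received seven oral doses q12h. Morning doses followed an 8-h fast, with fasting continued until 1 h post-dose. After the final dose (72 h after the first), plasma was sampled pre-dose and at 0.5–24 h, and assayed by validated HPLC-MS/MS. Tmax came from individual noncompartmental analysis, summarized per cohort.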

[2] = Tmax in fasting healthy human at 400 mg, po administered as single dose; type: ADME, organism-based; conditions: in vivo
Method in brief: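 Healthy male volunteers, three per cohort, took one oral dose after an 8-h overnight fast and stayed fasting until 1 h post-dose. Tmax came from per-subject noncompartmental analysis, summarized by cohort.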

[3] = AUC (0 to 12 hrs) in fasting healthy human at 100 mg, po administered every 12 hrs measured between 72 to 84 hrs postdose; type: ADME, organism-based; parameters: dose 100 mg, time < 12 hr, route oral; conditions: plasma
Method in brief: (§1)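 Six healthy men per cohort dosed orally q12h for seven doses. Morning doses given after 8-h fast, with fasting until 1 h post-dose. After the final dose (72 h after the first) plasma was sampled predose and 0.5–24 h. Validated HPLC-MS/MS assay. Noncompartmental parameters (log-linear trapezoidal AUC) from all time points, summarized per cohort.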

[4] = Drug level in fasting healthy human at 400 mg, po administered every 12 hrs measured after 72 hrs; type: ADME, organism-based; conditions: in vivo, read-out: Drug uptake; method in brief: as §1
[5] = tested on: Human immunodeficiency virus 1; experiment: Antiviral activity against HIV1 NL4.3 in human MT4 cells; type: functional, organism-based; conditions: Human immunodeficiency virus 1, MT4
[6] = Drug level in fasting healthy human at 50 mg, po administered as single dose after 12 hrs; type: ADME, organism-based; conditions: in vivo, read-out: Drug uptake
Method in brief: (§2)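 Healthy male volunteers, three per cohort, one oral dose after 8-h overnight fast, fasting kept until 1 h post-dose. Plasma sampled predose and at 0.5, 1, 1.5, 2, 3, 4, 6, 8, 12, 16, 20, 24 h. Levels by validated HPLC-MS/MS (liquid-liquid extraction, positive-ion electrospray). Noncompartmental analysis, log-linear trapezoidal AUC, summarized per cohort.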

Homo sapiens [7] = experiment: Half life in fasting healthy human at 400 mg, po administered every 12 hrs; type: ADME, organism-based; conditions: in vivo; method in brief: as §1
Homo sapiens [8] = experiment: Apparent volume of distribution in fasting healthy human at 200 mg, po administered as single dose after 12 hrs; type: ADME, organism-based; conditions: in vivo; method in brief: as §2
Homo sapiens [9] = experiment: Decrease in CD4 cell count in fasting healthy human at 400 mg, po administered every 12 hrs measured after 24 hrs relative to baseline; type: functional; parameters: scale not given: the % may be the effect or the level left
Method in brief: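 CD4+ counts drawn before the first dose and at 2, 4, 6, 8 and 24 h after the final (seventh) q12h oral dose in fasting healthy men. Each post-dose value divided by the baseline value to give a ratio. Deviation from no effect tested by Wilcoxon rank sum, dose trend by Jonckheere-Terpstra.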

[10] = Terminal half life in dog; type: ADME, organism-based, Canis lupus familiaris; conditions: in vivo
[11] = AUC (0 to 12 hrs) in fasting healthy human at 200 mg, po administered every 12 hrs measured between 72 to 84 hrs postdose; type: ADME, organism-based; parameters: dose 200 mg, time < 12 hr, route oral; conditions: plasma; method in brief: as §1
[12] = Oral bioavailability in rat; type: ADME, organism-based; conditions: in vivo
Homo sapiens [13] = experiment: Half life in fasting healthy human at 100 mg, po administered every 12 hrs; type: ADME, organism-based; conditions: in vivo; method in brief: as §1
Homo sapiens [14] = experiment: Apparent volume of distribution in fasting healthy human at 50 mg, po administered as single dose after 12 hrs; type: ADME, organism-based; conditions: in vivo; method in brief: as §2
Homo sapiens [15] = experiment: Induction of leucocytosis in po dosed fasting healthy human assessed as increase in WBC count; type: functional, organism-based
Method in brief: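 Total WBC drawn predose and at 2, 4, 6, 8 and 24 h after oral dosing (single-dose cohorts from 200 mg, and multiple-dose cohorts). Ratio taken to baseline. WBC ratio against plasma concentration at all sampling times (n = 232) fit to an Emax model giving Emax and EC50. Per-subject maximum ratio also fit to dose, AUC0-24 and Cmax.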

Homo sapiens [16] = experiment: Apparent volume of distribution in fasting healthy human at 200 mg, po administered every 12 hrs; type: ADME, organism-based; conditions: in vivo; method in brief: as §1
Homo sapiens [17] = experiment: Half life in fasting healthy human at 200 mg, po administered every 12 hrs; type: ADME, organism-based; conditions: in vivo; method in brief: as §1
[18] = Cmax in fasting healthy human at 100 mg, po administered every 12 hrs; type: ADME, organism-based; parameters: dose 100 mg, route oral; conditions: in vivo; method in brief: as §1
Homo sapiens [19] = experiment: Half life in fasting healthy human at 100 mg, po administered as single dose after 12 hrs; type: ADME, organism-based; conditions: in vivo; method in brief: as §2
[20] = Cmax in fasting healthy human at 50 mg, po administered as single dose; type: ADME, organism-based; parameters: dose 50 mg, route oral; conditions: in vivo; method in brief: as §2
[21] = Drug level in fasting healthy human at 100 mg, po administered every 12 hrs measured after 84 hrs; type: ADME, organism-based; conditions: in vivo, read-out: Drug uptake; method in brief: as §1
Homo sapiens [22] = experiment: Apparent volume of distribution in fasting healthy human at 400 mg, po administered every 12 hrs; type: ADME, organism-based; conditions: in vivo; method in brief: as §1
[23] = Terminal half life in rat; type: ADME, organism-based; conditions: in vivo
[24] = AUC (0 to 12 hrs) in fasting healthy human at 400 mg, po administered every 12 hrs measured between 72 to 84 hrs postdose; type: ADME, organism-based; parameters: time < 12 hr, dose 400 mg, route oral; conditions: plasma; method in brief: as §1
Homo sapiens [25] = experiment: Half life in fasting healthy human at 400 mg, po administered as single dose after 12 hrs; type: ADME, organism-based; conditions: in vivo; method in brief: as §2
Homo sapiens [26] = experiment: Apparent volume of distribution in fasting healthy human at 100 mg, po administered every 12 hrs; type: ADME, organism-based; conditions: in vivo; method in brief: as §1
Homo sapiens [27] = experiment: AUC ( 0 to infinity) in fasting healthy human at 200 mg, po administered as single dose after 12 hrs; type: ADME, organism-based, Plasma; parameters: dose 200 mg, route oral, time infinity; conditions: in vivo; method in brief: as §2

With `NCCCCN(Cc1nc2ccccc2[nH]1)[C@H]1CCCc2cccnc21` [MAVORIXAFOR] as the molecule, how does the Tmax [1] read?
The Tmax was 1.7 h.

What about the Tmax [2] of the same molecule?
Its Tmax is 1.5 h.

What about the AUC at 12 h [3] of the same molecule?
The AUC at 12 h was 937 ng·h/mL.

What about the concentration at 72 h [4] of the same molecule?
The concentration at 72 h was 122 ng/mL.

And the EC90 [5]?
Its EC90 is 0.044 µg/mL (≈ 0.126 µM).

What about the IC50 [5] of the same molecule?
The IC50 was 0.0023 µg/mL (≈ 0.00658 µM).

And the concentration at 12 h [6]?
The concentration at 12 h was 1.5 ng/mL.

What about the t1/2 (Homo sapiens [7]) of the same molecule?
Its t1/2 is 12 h.

What about the Vd (Homo sapiens [8]) of the same molecule?
The Vd was 2152 L.

What about the Activity (Homo sapiens [9]) of the same molecule?
The Activity was 80%.

What about the half-life [10] of the same molecule?
The half-life was 10 h.

What about the AUC at 12 h [11] of the same molecule?
The AUC at 12 h was 1590 ng·h/mL.

And the bioavailability [12]?
Its bioavailability is 20%.

And the t1/2 (Homo sapiens [13])?
The t1/2 was 15.9 h.

What about the Vd (Homo sapiens [14]) of the same molecule?
The Vd was 3620 L.

And the EC50 (Homo sapiens [15])?
Its EC50 is 0.039 µg/mL (≈ 0.112 µM).

What about the Vd (Homo sapiens [16]) of the same molecule?
Its Vd is 1923 L.

What about the t1/2 (Homo sapiens [17]) of the same molecule?
Its t1/2 is 11.2 h.

And the Cmax [18]?
Its Cmax is 461 ng/mL.

What about the t1/2 (Homo sapiens [19]) of the same molecule?
The t1/2 was 7.6 h.

What about the Cmax [20] of the same molecule?
Its Cmax is 159 ng/mL.

What about the concentration at 84 h [21] of the same molecule?
The concentration at 84 h was 12 ng/mL.

And the Vd (Homo sapiens [22])?
Its Vd is 966 L.

What about the half-life [23] of the same molecule?
The half-life was 10 h.

And the AUC at 12 h [24]?
The AUC at 12 h was 7660 ng·h/mL.

And the t1/2 (Homo sapiens [25])?
The t1/2 was 11.2 h.

What about the Vd (Homo sapiens [26]) of the same molecule?
The Vd was 2663 L.

What about the AUC (Homo sapiens [27]) of the same molecule?
Its AUC is 1695 ng·h/mL.
